For series [1], the system named is Osteoclast. The series is described as follows: Inhibition of human osteoclast-mediated type 1 bone collagen degradation assessed as release of europium-labeled collagen fragments at 0.1 uM after 7 days by time-resolved fluorescence assay. The format is functional, cell-based. The essentials:
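Mononuclear cells were seeded on Europium-labelled human type I collagen and cultured 7 days in differentiation medium, then drug was added; total culture time was 14 days. Released fragments in supernatant were measured by time-resolved fluorescence (excitation 340 nm, emission 615 nm). Result is the RFU ratio of treated to untreated osteoclasts, quadruplicate wells, 2 donors.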

The subject of series [2] is Osteoclast. Description: Inhibition of human osteoclast-mediated type 1 bone collagen degradation assessed as release of europium-labeled collagen fragments at 10 uM after 7 days by time-resolved fluorescence assay. The format is functional, cell-based. The essentials: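 Adherent monocytes from Ficoll-isolated peripheral blood of healthy donors were seeded on human type I bone collagen and differentiated in osteoclast medium for 7 days. They were then exposed to three drug concentrations until day 14. Supernatant was mixed with fluorophore-releasing reagent and Europium-labelled fragments were read by time-resolved fluorescence (ex 340, em 615 nm). Values are the RFU ratio of treated to untreated osteoclasts, from 2 donors in quadruplicate.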

The subject of series [3] is Osteoclast. Description: Induction of apoptosis in human osteoclasts at 100 uM after 7 days using Hoechst 33258 staining. The format is functional, cell-based. The procedure, abridged:
(§1)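 Blood mononuclear cells from donors were differentiated into osteoclasts for 7 days, then exposed to drug for a further 7 days. After fixing, cells were stained with phalloidin-TRITC 0.3 mg/mL plus Hoechst 33258 for 30 min at room temperature. Multinucleated F-actin-ring cells with apoptotic nuclear bodies were counted over the whole well as % of all multinucleated cells, duplicate wells, 4 cultures from 2 donors.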

The test system of the next series is PBMC. The series is described as follows: Antiosteoclast activity in human PBMC assessed as reduction of osteoclasts formation by measuring TRAcP positive multinucleated cells at 10 uM after 7 days. The format is functional, cell-based. The essentials: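 Blood mononuclear cells from healthy donors, adhered 1 h, then cultured 7 days in osteoclast differentiation medium with drug added from the start. Cells were fixed in 3% paraformaldehyde/2% sucrose, permeabilized in 0.5% Triton, and stained for TRAcP for 60 min at 37 °C. TRAcP-positive multinucleated cells were counted as % of untreated differentiated cultures, duplicate wells, 4 cultures from 2 donors.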

Series [4] concerns Osteoclast. The series is described as follows: Proapoptotic activity in human osteoclasts at 10 uM after 7 days using Hoechst 33258 staining. The format is functional, cell-based. The essentials: as §1
Series [5] has as its system L929. Description: Cytotoxicity against mouse L929 cells assessed as reduction of cell viability after 72 hrs by neutral-red uptake assay. The format is cell-based. To be noted: l929, 72 h. The procedure, abridged: (§2)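 Mouse L929 fibroblasts in DMEM with 10% FCS, seeded 0.8 × 10³ cells/well and allowed to adhere 24 h. They were then exposed to serial dilutions of compound (stocks 10 mM in PBS pH 7.4) for 72 h; untreated medium served as negative control. Cells took up 0.4% neutral red diluted 1:80 for 2 h at 37 °C, and dye was extracted in 50% ethanol/1% acetic acid and read at 540 nm. Result is the OD ratio of treated to negative control, triplicate wells, 5 experiments.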

For the next series, the system named is Hydroxyapatite. Description: Binding affinity to hydroxyapatite at 0.07 mmol up to 120 hrs by 31P NMR-spectroscopy relative to H3PO4.
Series [6] concerns L929. The series is described as follows: Cytotoxicity against mouse L929 cells assessed as reduction of cell viability at 10 to 100 uM after 72 hrs by neutral-red uptake assay. The format is cell-based. To be noted: l929, 72 h. The procedure, abridged: as §2
In series [7] the test system is L929. The series is described as follows: Cytotoxicity against mouse L929 cells assessed as reduction of cell viability at 100 uM after 72 hrs by neutral-red uptake assay. The format is cell-based. The settings on record: l929, 72 h. The procedure, abridged:
as §2

The source made the active and inactive calls. No cut-off for these calls is given here.

`O=P(O)(O)C(CNc1ccccn1)P(=O)(O)O`: the inhibition entry in the series on Osteoclast [1], in the series on Osteoclast [2] and in the series on PBMC was “Active” in each case. Further, the result in the series with Osteoclast [3] and in the series on Osteoclast [4] was Active. Also, the Activity result in the series with L929 [5] was “Dose-dependent effect”; in the series on Hydroxyapatite it was 94%.
For `O=P(O)(O)C(CSc1ccccc1)P(=O)(O)O`, the Activity result with L929 [6] was “Toxic”; in the series on L929 [7], “Toxic”; in the series on Hydroxyapatite, 34%. The inhibition entry in the series on PBMC is “inactive”.
On to `O=P(O)(O)C(CN1CCOCC1)P(=O)(O)O`, for which the Activity entry was “Toxic” in the series on L929 [6], “Toxic” in the series on L929 [7] and 65% with Hydroxyapatite. Moreover, the inhibition result with PBMC was “Active”.
Turning to `NCCC(O)(P(=O)(O)O)P(=O)(O)O` [PAMIDRONIC ACID], the inhibition entry with Osteoclast [1] is “inactive”. The outcome with Osteoclast [3] was Active. Further, in the series on PBMC, the inhibition entry was “Active”. Further, in the series on Osteoclast [4], the outcome was inactive. In the series on L929 [5], the Activity entry is reported as “Dose-dependent effect”.
As to `O=P(O)(O)C(CSCCO)P(=O)(O)O`, the Activity entry was “Toxic” in the series with L929 [6], “Toxic” with L929 [7] and 70% in the series on Hydroxyapatite. Moreover, the inhibition result in the series with Osteoclast [1] is “inactive”. In addition, the inhibition result with Osteoclast [2] and in the series on PBMC was “Active” each time. Besides, the result with Osteoclast [3] and in the series with Osteoclast [4] was Active.
The compound `O=P(O)(O)C(O)(Cn1ccnc1)P(=O)(O)O` yielded an Activity with Hydroxyapatite of 82%.
For `O=P(O)(O)C(CNc1ccccc1)P(=O)(O)O`, the Activity result in the series on L929 [6] is “Toxic”; in the series on L929 [7], “Toxic”; with Hydroxyapatite, 66%. The inhibition result in the series with PBMC was “Active”.

Values taken from ChEMBL document CHEMBL2401628, “Low toxicity and unprecedented anti-osteoclast activity of a simple sulfur-containing gem-bisphosphonate: a comparative study” (Eur J Med Chem, 2013).
